Data reported in publication PMC10925177 (bioRxiv, 2024).

What was measured:
[1] = molecular target: T1, G9a (Homo sapiens, UniProt Q96KQ7); test: Western blot of G9a protein levels in cancer cells; assay type: cell-based; settings: 24 h, WB
T1 sequence (Q96KQ7 1-1210): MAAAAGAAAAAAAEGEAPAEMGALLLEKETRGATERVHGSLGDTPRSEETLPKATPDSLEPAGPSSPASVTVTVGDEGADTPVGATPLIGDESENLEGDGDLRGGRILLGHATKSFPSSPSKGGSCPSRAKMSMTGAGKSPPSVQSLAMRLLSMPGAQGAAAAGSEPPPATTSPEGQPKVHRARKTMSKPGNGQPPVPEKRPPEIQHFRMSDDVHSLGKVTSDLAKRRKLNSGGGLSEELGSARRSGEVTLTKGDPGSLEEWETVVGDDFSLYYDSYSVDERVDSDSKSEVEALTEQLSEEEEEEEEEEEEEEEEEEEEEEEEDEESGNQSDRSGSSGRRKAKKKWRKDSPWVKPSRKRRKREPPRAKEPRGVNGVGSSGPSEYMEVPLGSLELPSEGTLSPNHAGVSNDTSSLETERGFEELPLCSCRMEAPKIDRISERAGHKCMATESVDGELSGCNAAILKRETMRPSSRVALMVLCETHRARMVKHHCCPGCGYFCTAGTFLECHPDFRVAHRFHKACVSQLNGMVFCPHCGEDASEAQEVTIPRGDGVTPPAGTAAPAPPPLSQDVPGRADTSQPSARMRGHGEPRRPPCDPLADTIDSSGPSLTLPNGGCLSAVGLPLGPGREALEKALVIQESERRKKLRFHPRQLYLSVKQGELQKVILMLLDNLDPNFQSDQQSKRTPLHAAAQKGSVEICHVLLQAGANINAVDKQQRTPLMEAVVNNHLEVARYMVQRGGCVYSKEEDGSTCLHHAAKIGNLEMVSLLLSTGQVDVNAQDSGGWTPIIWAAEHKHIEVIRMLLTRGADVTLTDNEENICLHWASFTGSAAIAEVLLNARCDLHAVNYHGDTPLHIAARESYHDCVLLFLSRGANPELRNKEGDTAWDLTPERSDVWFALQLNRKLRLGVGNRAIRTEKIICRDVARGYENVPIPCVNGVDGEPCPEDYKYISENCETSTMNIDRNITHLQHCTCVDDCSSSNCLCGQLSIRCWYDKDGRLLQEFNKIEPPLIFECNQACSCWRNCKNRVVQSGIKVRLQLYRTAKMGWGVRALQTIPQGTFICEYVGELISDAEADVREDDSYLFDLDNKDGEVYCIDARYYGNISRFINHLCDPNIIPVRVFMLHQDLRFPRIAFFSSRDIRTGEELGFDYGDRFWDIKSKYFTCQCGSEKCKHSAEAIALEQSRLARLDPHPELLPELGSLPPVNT
Method in brief: (§1)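 Cells (22Rv1, K562, H1299) were treated for 24 h at the indicated concentrations; 22Rv1 time courses were run at 3 μM. Cells were lysed in RIPA with protease inhibitors, and 10–30 μg of protein was resolved by SDS-PAGE and transferred to PVDF. Blots were probed overnight at 4 °C, with vinculin/β-actin as loading controls. Band intensity was normalised to DMSO, with n = 2 independent experiments (mean ± SD).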

[2] = molecular target: T2, GLP (Homo sapiens, UniProt Q9H9B1); test: Western blot of GLP protein levels in cancer cells; assay type: cell-based; settings: 24 h, WB
T2 sequence (Q9H9B1 1-1298): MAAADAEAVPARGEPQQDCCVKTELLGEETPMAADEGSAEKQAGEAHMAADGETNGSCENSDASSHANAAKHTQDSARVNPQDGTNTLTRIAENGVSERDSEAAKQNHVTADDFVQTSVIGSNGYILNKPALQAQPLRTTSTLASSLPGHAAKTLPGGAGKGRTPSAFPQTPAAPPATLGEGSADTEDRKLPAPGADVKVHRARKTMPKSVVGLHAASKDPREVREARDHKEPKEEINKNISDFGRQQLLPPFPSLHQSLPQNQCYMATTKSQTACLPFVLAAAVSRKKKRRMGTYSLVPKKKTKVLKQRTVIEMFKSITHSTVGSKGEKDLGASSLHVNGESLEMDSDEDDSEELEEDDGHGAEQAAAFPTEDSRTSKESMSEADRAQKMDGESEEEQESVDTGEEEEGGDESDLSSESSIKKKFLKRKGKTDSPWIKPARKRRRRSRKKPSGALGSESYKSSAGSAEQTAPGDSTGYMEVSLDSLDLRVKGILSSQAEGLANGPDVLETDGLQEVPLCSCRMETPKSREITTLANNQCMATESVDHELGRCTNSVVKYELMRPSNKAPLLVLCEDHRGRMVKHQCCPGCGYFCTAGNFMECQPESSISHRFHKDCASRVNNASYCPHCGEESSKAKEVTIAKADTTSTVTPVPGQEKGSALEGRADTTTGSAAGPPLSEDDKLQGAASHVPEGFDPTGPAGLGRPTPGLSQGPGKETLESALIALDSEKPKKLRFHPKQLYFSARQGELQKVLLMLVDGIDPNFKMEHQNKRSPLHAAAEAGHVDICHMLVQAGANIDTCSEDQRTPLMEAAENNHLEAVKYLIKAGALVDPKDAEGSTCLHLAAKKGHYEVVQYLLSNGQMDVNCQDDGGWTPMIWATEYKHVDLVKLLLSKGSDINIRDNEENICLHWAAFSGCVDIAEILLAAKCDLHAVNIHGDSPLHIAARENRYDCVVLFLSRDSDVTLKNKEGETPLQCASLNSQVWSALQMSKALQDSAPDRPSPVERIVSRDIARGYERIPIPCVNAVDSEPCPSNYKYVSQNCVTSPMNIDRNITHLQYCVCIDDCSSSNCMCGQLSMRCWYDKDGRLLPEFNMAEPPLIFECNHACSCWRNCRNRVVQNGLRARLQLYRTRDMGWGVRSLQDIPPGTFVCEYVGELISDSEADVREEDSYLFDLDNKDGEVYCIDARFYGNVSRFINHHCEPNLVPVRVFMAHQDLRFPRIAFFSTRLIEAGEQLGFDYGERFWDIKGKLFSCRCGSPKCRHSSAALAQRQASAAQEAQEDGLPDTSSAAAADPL
Method in brief: as §1

[3] = tested on: K562 cells; test: Cell viability assay; assay type: cell-based; settings: 7 days treatment, WST-8 (CCK-8)
Method in brief: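 K562 cells were grown at 37 °C in 5% CO2 and exposed to serial dilutions of the test compound for 7 days. Viability was read with CCK-8 (WST-8) as absorbance at 450 nm, with 690 nm as reference. IC50 came from curve fitting. Values are mean ± SD from four independent biological experiments.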

[4] = molecular target: T1, G9a; test: G9a radioactive methyltransferase assay; assay type: biochemical; settings: indicated concentrations, duplicate (Figure 4B)
Method in brief: (§2)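 Enzyme activity was measured with a radioisotope-based MT HotSpot methyltransferase assay run by a contract laboratory. Test compounds were run at the indicated concentrations, in duplicate. Data are mean ± SD of the two duplicate experiments.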

[5] = molecular target: T2, GLP; test: GLP radioactive methyltransferase assay; assay type: biochemical; settings: indicated concentrations, duplicate (Figure 4C)
Method in brief: as §2

[6] = tested on: G9a mRNA; test: RT-qPCR of G9a mRNA in H1299 cells; assay type: cell-based; settings: 3 μM, 24 h, normalized to DMSO
Method in brief: (§3)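 H1299 cells were treated with DMSO or test compound at 3 μM for 24 h. Total RNA was extracted and reverse-transcribed to cDNA. qPCR used gene-specific primers for G9a and GLP, and a GAPDH primer set was included.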

[7] = tested on: GLP mRNA; test: RT-qPCR of GLP mRNA in H1299 cells; assay type: cell-based; settings: 3 μM, 24 h, normalized to DMSO
Method in brief: as §3

Compound | G9a degradation, in words ([1]; 22Rv1 cells, 0.3 or 3 μM) | GLP degradation, in words ([2]; 22Rv1 cells, 0.3 or 3 μM) | inhibition of G9a enzymatic activity [4] | inhibition of GLP enzymatic activity [5] | also measured
COc1cc2c(NC3CCN(CCCC(=O)NCCOCCC(=O)N[C@H](C(=O)N4C[C@H](O)C[C@H]4C(=O)NCc4ccc(-c5scnc5C)cc4)C(C)(C)C)CC3)nc(N3CCC(F)(F)CC3)nc2cc1OCCCN1CCCC1 [Compound 11, (2S,4R)-1-((S)-2-(3-(2-(4-(4-((2-(4,4-difluoropiperidin-1-yl)-6-methoxy-7-(3-(pyrrolidin-1-yl)propoxy)quinazolin-4-yl)amino)piperidin-1-yl)butanamido)ethoxy)propanamido)-3,3-dimethylbutanoyl)-4-hydroxy-N-(4-(4-methylthiazol-5-yl)benzyl)pyrrolidine-2-carboxamide] | did not degrade |  |  |  | 
COc1cc2c(NC3CCN(CCCC(=O)NCCOCCOCCOCCC(=O)N[C@H](C(=O)N4C[C@H](O)C[C@H]4C(=O)NCc4ccc(-c5scnc5C)cc4)C(C)(C)C)CC3)nc(N3CCC(F)(F)CC3)nc2cc1OCCCN1CCCC1 [Compound 13, (2S,4R)-1-((S)-2-(tert-butyl)-20-(4-((2-(4,4-difluoropiperidin-1-yl)-6-methoxy-7-(3-(pyrrolidin-1-yl)propoxy)quinazolin-4-yl)amino)piperidin-1-yl)-4,17-dioxo-7,10,13-trioxa-3,16-diazaicosanoyl)-4-hydroxy-N-(4-(4-methylthiazol-5-yl)benzyl)pyrrolidine-2-carboxamide] | little or no degradation | little or no degradation |  |  | 
COc1cc2c(NC3CCN(CCCC(=O)NCCC(=O)N[C@H](C(=O)N4C[C@H](O)C[C@H]4C(=O)NCc4ccc(-c5scnc5C)cc4)C(C)(C)C)CC3)nc(N3CCC(F)(F)CC3)nc2cc1OCCCN1CCCC1 [Compound 1, (2S,4R)-1-((S)-2-(3-(4-(4-((2-(4,4-difluoropiperidin-1-yl)-6-methoxy-7-(3-(pyrrolidin-1-yl)propoxy)quinazolin-4-yl)amino)piperidin-1-yl)butanamido)propanamido)-3,3-dimethylbutanoyl)-4-hydroxy-N-(4-(4-methylthiazol-5-yl)benzyl)pyrrolidine-2-carboxamide] | moderate | moderate |  |  | 
COc1cc2c(NC3CCN(CCCC(=O)NCCOCCOCCC(=O)N[C@H](C(=O)N4C[C@H](O)C[C@H]4C(=O)NCc4ccc(-c5scnc5C)cc4)C(C)(C)C)CC3)nc(N3CCC(F)(F)CC3)nc2cc1OCCCN1CCCC1 [Compound 12, (2S,4R)-1-((S)-2-(tert-butyl)-17-(4-((2-(4,4-difluoropiperidin-1-yl)-6-methoxy-7-(3-(pyrrolidin-1-yl)propoxy)quinazolin-4-yl)amino)piperidin-1-yl)-4,14-dioxo-7,10-dioxa-3,13-diazaheptadecanoyl)-4-hydroxy-N-(4-(4-methylthiazol-5-yl)benzyl)pyrrolidine-2-carboxamide] | little or no degradation | little or no degradation |  |  | 

Further lines, with some results ahead:

G9a degradation, in words ([1]; 22Rv1 cells, 0.3 or 3 μM) | GLP degradation, in words ([2]; 22Rv1 cells, 0.3 or 3 μM) | inhibition of G9a enzymatic activity [4] | inhibition of GLP enzymatic activity [5] | Compound | also measured
 |  | similarly inhibited | similarly inhibited | COc1cc2c(NC3CCN(C(C)C)CC3)nc(N3CCC(F)(F)CC3)nc2cc1OCCCN1CCCC1 [UNC0642, reference compound] | G9a degradation, in words ([1]; K562 cells, 3 μM): did not degrade; GLP degradation, in words ([2]; K562 cells, 3 μM): did not degrade; GI50 of cell growth inhibition (IC50 in the figure) [3]: unable to suppress cell proliferation; mRNA levels of G9a [6]: did not significantly alter; mRNA levels of GLP [7]: did not significantly alter
 |  | similarly inhibited | similarly inhibited | COc1cc2c(NC3CCN(CCCC(=O)NCCCCCCCCCCCC(=O)N[C@H](C(=O)N4C[C@@H](O)C[C@@H]4C(=O)NCc4ccc(-c5scnc5C)cc4)C(C)(C)C)CC3)nc(N3CCC(F)(F)CC3)nc2cc1OCCCN1CCCC1 [Compound 14, (2R,4S)-1-((S)-2-(12-(4-(4-((2-(4,4-difluoropiperidin-1-yl)-6-methoxy-7-(3-(pyrrolidin-1-yl)propoxy)quinazolin-4-yl)amino)piperidin-1-yl)butanamido)dodecanamido)-3,3-dimethylbutanoyl)-4-hydroxy-N-(4-(4-methylthiazol-5-yl)benzyl)pyrrolidine-2-carboxamide] | 
